Results taken from ChEMBL document CHEMBL2311339, “Identification of GZD824 as an orally bioavailable inhibitor that targets phosphorylated and nonphosphorylated breakpoint cluster region-Abelson (Bcr-Abl) kinase and overcomes clinically acquired mutation-induced resistance against imatinib” (J Med Chem, 2013).
Active and inactive are the calls of the source. The rule behind the calls is not given here.

Legend:
Cytochrome P450 2E1 = Cytochrome P450 2E1 (Homo sapiens, UniProt P05181); assay: Inhibition of human recombinant CYP2E1 at 30 uM after 30 mins; type: ADME; settings: recombinant enzyme, 0.5 h
Sequence of Cytochrome P450 2E1 (P05181 whole entry): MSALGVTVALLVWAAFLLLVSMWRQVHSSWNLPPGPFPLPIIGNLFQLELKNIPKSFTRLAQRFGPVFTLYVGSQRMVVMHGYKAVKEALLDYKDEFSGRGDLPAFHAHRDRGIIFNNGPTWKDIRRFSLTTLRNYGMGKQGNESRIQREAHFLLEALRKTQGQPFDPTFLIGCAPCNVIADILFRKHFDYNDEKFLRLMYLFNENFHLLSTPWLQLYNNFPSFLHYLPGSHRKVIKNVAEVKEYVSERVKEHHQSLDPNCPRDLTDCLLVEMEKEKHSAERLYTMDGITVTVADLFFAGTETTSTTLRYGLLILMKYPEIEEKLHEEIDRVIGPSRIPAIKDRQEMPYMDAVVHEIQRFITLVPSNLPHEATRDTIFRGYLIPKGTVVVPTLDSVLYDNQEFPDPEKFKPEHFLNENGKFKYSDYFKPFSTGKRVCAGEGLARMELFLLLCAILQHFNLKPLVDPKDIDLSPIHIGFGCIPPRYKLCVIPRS

[1] = target: T1, Tyrosine-protein kinase ABL1 (Homo sapiens, UniProt P00519, H396P); assay: Binding affinity to non phosphorylated ABL1 H396P mutant (unknown origin) after 1 hr
BaF3 [2] = assay: Antitumor activity against mouse BA/F3 cells expressing BCR-ABL T315I mutant allografted in SCID mouse assessed as increased survival at 1 to 20 mg/kg/day, po qd for 10 days; type: functional, organism-based
[3] = Volume of distribution at steady state in rat at 5 mg/kg, iv; type: ADME, organism-based; parameters: dose 5 mg/kg, route intravenous; settings: in vivo, read-out: Vdss
Method in brief: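 Test compound given to rats as its bismesylate salt in a single dose, 5 mg/kg iv or 25 mg/kg by mouth. Plasma drug levels were monitored after dosing, and PK parameters including Vss were reported per route.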

[4] = target: T1, Tyrosine-protein kinase ABL1; type: cell-based
[5] = Cytotoxicity against mouse BA/F3 cells expressing BCR-ABL E355G mutant assessed as growth inhibition after 72 hrs by CCK-8 assay; settings: BaF3, 72 h
BaF3 [6] = assay: Antitumor activity against mouse BA/F3 cells expressing BCR-ABL T315I mutant allografted in po dosed SCID mouse assessed as reduction of hepatosplenomegaly administered qd for 14 days; type: functional, organism-based
[7] = Cytotoxicity against mouse BA/F3 cells expressing wild type BCR-ABL assessed as growth inhibition after 72 hrs by CCK-8 assay; settings: BaF3, 72 h
[8] = Tmax in rat at 25 mg/kg, po; type: ADME, organism-based; parameters: dose 25 mg/kg, route oral; settings: in vivo
Method in brief: (§1)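 Bismesylate salt given to rats as a single iv dose of 5 mg/kg or a single oral dose of 25 mg/kg. Plasma drug levels were followed over time to derive the PK parameters. The 12 h and 24 h plasma levels come from the oral 25 mg/kg dose.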

[9] = target: Tyrosine-protein kinase ABL1 (Homo sapiens, UniProt P00519, Y253F); assay: Inhibition of human recombinant ABL1 Y253F mutant expressed in insect cells after 30 mins by FRET assay; type: cell-based
[10] = target: Tyrosine-protein kinase ABL1 (Homo sapiens, UniProt P00519, G250E); type: cell-based
BaF3 [11] = assay: Antitumor activity against mouse BA/F3 cells expressing BCR-ABL T315I mutant allografted in SCID mouse assessed as complete suppression of cell proliferation at 20 mg/kg/day, po qd for 10 days; type: functional, organism-based
Method in brief: (§2)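 Ba/F3 Bcr-Abl T315I cells stably carrying firefly luciferase, in saline, were injected i.v. into SCID nude mice (2 × 10^6 cells/0.1 mL). Imaging began 5−7 days later: i.p. D-luciferin, halothane anaesthesia, images after 5 min. Mice were randomised by signal and dosed by oral gavage once daily for 10 days (5, 10, 20 mg/kg/day; imatinib 100 mg/kg; vehicle). Luminescence was quantified; survival by Kaplan−Meier with log-rank test.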

BaF3 [12] = assay: Antitumor activity against mouse BA/F3 cells expressing BCR-ABL T315I mutant allografted in SCID mouse assessed as suppression of cell proliferation at 5 to 20 mg/kg/day, po qd for 10 days relative to untreated vehicle; type: functional, organism-based; method in brief: as §2
[13] = target: Voltage-gated inwardly rectifying potassium channel KCNH2 (Homo sapiens, UniProt Q12809); assay: Inhibition of human ERG expressed in CHO cells at up to 30 uM after 2.5 hrs by Rb+ efflux assay; type: cell-based
Sequence of Voltage-gated inwardly rectifying potassium channel KCNH2 (Q12809 whole entry): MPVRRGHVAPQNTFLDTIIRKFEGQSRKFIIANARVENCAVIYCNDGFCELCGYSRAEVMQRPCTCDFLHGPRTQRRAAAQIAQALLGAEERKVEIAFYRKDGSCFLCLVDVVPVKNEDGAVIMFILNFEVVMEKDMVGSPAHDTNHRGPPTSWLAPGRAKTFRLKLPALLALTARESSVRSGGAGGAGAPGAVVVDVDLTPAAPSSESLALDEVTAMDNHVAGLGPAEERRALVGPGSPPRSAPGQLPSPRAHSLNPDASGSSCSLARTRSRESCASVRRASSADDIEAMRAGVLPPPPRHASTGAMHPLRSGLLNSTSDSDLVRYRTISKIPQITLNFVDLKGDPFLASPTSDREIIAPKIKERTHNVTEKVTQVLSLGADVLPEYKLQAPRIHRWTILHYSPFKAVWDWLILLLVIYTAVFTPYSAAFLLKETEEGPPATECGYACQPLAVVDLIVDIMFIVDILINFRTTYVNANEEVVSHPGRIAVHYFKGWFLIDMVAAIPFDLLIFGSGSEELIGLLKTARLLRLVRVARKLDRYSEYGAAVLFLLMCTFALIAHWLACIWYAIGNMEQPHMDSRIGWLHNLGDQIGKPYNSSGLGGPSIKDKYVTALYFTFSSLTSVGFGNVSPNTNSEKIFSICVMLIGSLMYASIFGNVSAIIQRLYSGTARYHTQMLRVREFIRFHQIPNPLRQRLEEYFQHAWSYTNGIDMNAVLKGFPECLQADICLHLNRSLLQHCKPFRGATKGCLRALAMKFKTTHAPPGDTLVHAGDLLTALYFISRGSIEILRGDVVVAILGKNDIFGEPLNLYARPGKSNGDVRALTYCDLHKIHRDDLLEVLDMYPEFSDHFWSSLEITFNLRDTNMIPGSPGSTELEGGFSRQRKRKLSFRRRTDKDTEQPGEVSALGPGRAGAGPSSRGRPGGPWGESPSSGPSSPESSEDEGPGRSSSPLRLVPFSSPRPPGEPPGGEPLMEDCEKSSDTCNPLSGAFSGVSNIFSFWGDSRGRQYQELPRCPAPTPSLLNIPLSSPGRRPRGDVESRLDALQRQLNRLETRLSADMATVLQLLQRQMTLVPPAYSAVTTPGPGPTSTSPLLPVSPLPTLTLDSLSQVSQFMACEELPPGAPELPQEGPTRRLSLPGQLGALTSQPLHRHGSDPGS

cells = settings: Mus musculus, BaF3, 72 h
[14] = Cytotoxicity against mouse BA/F3 cells assessed as growth inhibition after 72 hrs by CCK-8 assay; settings: BaF3, 72 h
[15] = target: Tyrosine-protein kinase ABL1 (Homo sapiens, UniProt P00519, F317I); assay: Binding affinity to non phosphorylated ABL1 F317I mutant (unknown origin) after 1 hr
Mus musculus = assay: Toxicity in human K562 cells xenografted mouse assessed as body weight loss relative to vehicle-treated control; type: organism-based; settings: in vivo
Method in brief: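 K562 cells (2.5 × 10^7 cells/mL in normal saline, 0.2 mL) were injected subcutaneously into the right flank. Mice were randomized once mean tumor volume reached 100−200 mm3, n = 10 per group. Dosing was by oral gavage once daily for 14 days in 1% DMSO/22.5% Cremophor/7.5% ethanol/69% saline. Tumor volume (L × W²/2) and body weight were measured every 2 days; unpaired t test versus vehicle.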

[16] = target: Tyrosine-protein kinase ABL1 (Homo sapiens, UniProt P00519); assay: Binding affinity to non phosphorylated wild type ABL1 (unknown origin) after 1 hr
[17] = AUC (0 to t) in rat at 5 mg/kg, iv; type: ADME, organism-based; parameters: dose 5 mg/kg, route intravenous; settings: plasma; method in brief: as §1
Cytochrome P450 2C9 = Cytochrome P450 2C9 (Homo sapiens, UniProt P11712); assay: Inhibition of human recombinant CYP2C9 after 30 mins; type: ADME
Sequence of Cytochrome P450 2C9 (P11712 whole entry): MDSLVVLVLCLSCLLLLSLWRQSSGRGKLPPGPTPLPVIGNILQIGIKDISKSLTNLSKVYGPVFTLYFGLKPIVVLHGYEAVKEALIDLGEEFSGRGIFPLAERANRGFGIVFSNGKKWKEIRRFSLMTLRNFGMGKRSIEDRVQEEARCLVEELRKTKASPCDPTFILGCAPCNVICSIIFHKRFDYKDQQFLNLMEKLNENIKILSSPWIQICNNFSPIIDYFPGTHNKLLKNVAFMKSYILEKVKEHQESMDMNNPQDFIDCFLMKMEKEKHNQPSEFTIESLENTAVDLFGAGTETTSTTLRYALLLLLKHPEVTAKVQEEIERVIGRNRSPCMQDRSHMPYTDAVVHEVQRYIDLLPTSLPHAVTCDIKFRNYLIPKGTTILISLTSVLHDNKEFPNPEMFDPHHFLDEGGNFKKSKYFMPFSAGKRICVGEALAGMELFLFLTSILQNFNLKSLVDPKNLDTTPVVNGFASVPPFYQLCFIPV

BaF3 [18] = assay: Antitumor activity against mouse BA/F3 cells expressing BCR-ABL T315I mutant allografted in po dosed SCID mouse assessed as inhibition of tumor growth administered qd for 14 days; type: functional, organism-based
Method in brief: (§3)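 Ba/F3 cells stably expressing Bcr-Abl (wild type or mutant) were grown in RPMI 1640 with 10% FBS and no IL-3, then suspended in saline (2.5 × 10^7 cells/mL) and given as 0.2 mL s.c. in the right flank. Groups were randomised at 100−200 mm3. Once-daily oral gavage for 14 days in DMSO/Cremophor/ethanol/saline vehicle; reference imatinib 50 or 100 mg/kg/day. Volume L × W²/2 every 2 days; n = 10; t test versus vehicle.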

[19] = target: Serine/threonine-protein kinase B-raf (Homo sapiens) (UniProt P15056); assay: Binding affinity to BRAF (unknown origin) at 10 nM after 2 hrs by FRET assay
Sequence of Serine/threonine-protein kinase B-raf (Homo sapiens) (P15056 whole entry): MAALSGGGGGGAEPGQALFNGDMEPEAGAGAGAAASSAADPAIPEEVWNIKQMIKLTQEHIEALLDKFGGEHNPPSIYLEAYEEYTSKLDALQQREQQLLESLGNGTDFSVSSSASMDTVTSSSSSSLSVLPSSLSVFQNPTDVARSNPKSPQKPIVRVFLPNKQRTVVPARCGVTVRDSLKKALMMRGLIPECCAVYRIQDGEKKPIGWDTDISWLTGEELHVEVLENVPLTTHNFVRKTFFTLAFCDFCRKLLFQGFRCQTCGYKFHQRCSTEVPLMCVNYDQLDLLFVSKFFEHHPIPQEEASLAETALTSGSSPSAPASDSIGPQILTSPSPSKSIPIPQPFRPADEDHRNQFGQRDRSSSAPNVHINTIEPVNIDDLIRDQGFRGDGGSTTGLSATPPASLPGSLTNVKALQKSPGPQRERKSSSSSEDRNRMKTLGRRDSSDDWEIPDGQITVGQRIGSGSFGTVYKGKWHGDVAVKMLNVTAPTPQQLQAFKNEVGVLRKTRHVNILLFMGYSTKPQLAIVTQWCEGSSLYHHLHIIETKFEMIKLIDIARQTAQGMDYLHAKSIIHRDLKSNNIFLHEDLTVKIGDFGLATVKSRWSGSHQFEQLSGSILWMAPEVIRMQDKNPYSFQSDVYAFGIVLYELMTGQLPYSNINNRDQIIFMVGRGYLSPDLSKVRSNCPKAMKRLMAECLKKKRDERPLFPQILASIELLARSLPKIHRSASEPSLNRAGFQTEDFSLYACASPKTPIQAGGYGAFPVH

BaF3 [20] = assay: Antitumor activity against mouse BA/F3 cells expressing BCR-ABL T315I mutant allografted in SCID mouse assessed as induction of tumor regression at 20 mg/kg/day, po qd for 14 days; type: functional, organism-based; method in brief: as §3
[21] = Cytotoxicity against mouse BA/F3 cells expressing BCR-ABL F317V mutant assessed as growth inhibition after 72 hrs by CCK-8 assay; settings: BaF3, 72 h
[22] = Intrinsic clearance in rat liver microsomes at 1 uM; type: ADME, Microsome; settings: read-out: CLH
[23] = Mean residence time in rat at 5 mg/kg, iv; type: ADME, organism-based; parameters: dose 5 mg/kg, route intravenous; settings: in vivo; method in brief: as §1
[24] = target: Tyrosine-protein kinase ABL1 (Homo sapiens, UniProt P00519, M351T); assay: Binding affinity to phosphorylated ABL1 M351T mutant (unknown origin) after 1 hr
[25] = Plasma concentration in rat after 24 hrs; type: ADME; method in brief: as §1
K562 = assay: Antitumor activity against human K562 cells xenografted in mouse assessed as decrease in tumor recurrence at 2 mg/kg, po qd for 20 days; type: functional, organism-based; parameters: dose 2 mg/kg
[26] = Cytotoxicity against mouse BA/F3 cells expressing BCR-ABL F486S mutant assessed as growth inhibition after 72 hrs by CCK-8 assay; settings: BaF3, 72 h

With `Cc1ccc(C(=O)Nc2ccc(CN3CCN(C)CC3)c(C(F)(F)F)c2)cc1C#Cc1cnc2[nH]ncc2c1` [OLVEREMBATINIB] the “inhibition (INH)” value (Cytochrome P450 2E1) was “Not Active”, the Kd [1] was 0.18 nM and the Activity (BaF3 [2]) was “Dose-dependent effect”. It also gave a Vd [3] of 13.7 L/kg, an IC50 [4] of 0.35 nM and an IC50 [5] of 2.6 nM. The Activity (BaF3 [6]) was “Active”, the IC50 [7] was 1 nM and the Tmax [8] was 4 h. For the same molecule, the IC50 [9] was 0.35 nM, the IC50 [10] was 0.71 nM and the Activity (BaF3 [11]) was “Active”. For the same molecule, the Activity (BaF3 [12]) was “Active”, the “inhibition (INH)” value [13] was “Not Active” and the IC50 (cells) was 7.1 nM. For the same molecule, the IC50 [14] was 170 nM, the Kd [15] was 1.8 nM and the Activity (Mus musculus) was under 5%. The Kd [16] was 0.32 nM, the AUC(0-t) [17] was 2740 ng·h/mL and the IC50 (Cytochrome P450 2C9) was 110 nM. For the same molecule, the TGI (BaF3 [18]) was “Active”, the Activity [19] was “inactive” and the Activity (BaF3 [20]) was “Active”. For the same molecule, the IC50 [21] was 4 nM, the microsomal CLint at 1 µM [22] was 36.4 µL/min/mg and the MRT [23] was 6.7 h. For the same molecule, the Kd [24] was 0.23 nM, the concentration at 24 h [25] was 169 nM and the Activity (K562) was “inactive”. For the same molecule, the IC50 [26] was 1 nM.
